High-throughput results as filed in PubChem BioAssay.
The sample as a whole holds a higher share of hits than the screen did.
Redox H2O2 prof – compounds producing H2O2 with reducing agent – biochemical, NIH compound library profiling, artefact control for MLSCN library redox annotation, primary screen. DTT-dependent redox cycling H2O2, phenol red/HRP absorbance; 100% = 100 µM peroxide control, 0% = buffer. activation, % at 10 µM. hit rate 0.03% among 200,000;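 active = activation of at least 50% relative to the plate's high and low controls in the primary single-dose screen; inactive = activation below 50%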;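 note: compound incubated with DTT at 0.8 mM final as the reducing agent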
MPTP block – inhibitors of mitochondrial permeability transition pore. isolated mouse mitochondria, Ca2+ swelling absorbance, 30 min. hit rate 1.4% among 360,000. inhibition, % at 10 µM. AID 602449;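 active = inhibition of 50% or more, scaled per plate between neutral and stimulator controls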;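 note: 0% = DMSO wells given calcium and 100% = 1 mM EGTA wells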
T cruzi inh – T. cruzi replication inhibition. T. cruzi beta-gal in NIH3T3, luminescence, 90 h. inhibition, % (test concentration not listed). hit rate 1.4% among 300,000;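 active = mean inhibition across valid replicates above about 55%, limit read from the data; inconclusive = mean below that limit but half or more replicates reach it; inactive = mean below it, under half of replicates reach it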;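 note: signal also drops with host cell toxicity which is not excluded here; 0% = plate median of DMSO wells and 100% = zero luminescence signal; higher percent means less beta-gal luminescence so fewer parasites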
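System: NIH/3T3 fibroblasts plus reporter T. cruzi. Medium: DMEM plus 2% FBS. Probe or stimulus: 5000 reporter trypomastigotes per well. Compound: single 50 nL compound addition per well in DMSO. Incubation: co-culture of at least 90 h after 3 h attachment. Detection: GalScreen β-gal luminescence, detergent lysis, 60 min. Evaluation: parasite load inhibition, %.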
Lmaj promast – inhibitors of Leishmania major promastigote growth | Leishmania major promastigotes, resazurin fluorescence viability | inhibition, % at 10 µM | hit rate 9% among 200,000; in the data active = inhibition above about 50%;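 note: promastigotes grown with compound for 44 hours at 28 °C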
Hep lipid drop – hepatic lipid droplet formation modulation; inhibition, % at 6.5 µM; hit rate 0.4% among 240,000; AML12 mouse hepatocytes, oleate lipid droplets, BODIPY imaging;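 active = lipid droplet intensity inhibited by at least 50%, with more than 500 cells counted; inconclusive = wells with under 300 cells, treated as cytotoxic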
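Test system: AML12 hepatocytes (mouse); reagent: oleate loading, 100 µM; dosing: one dose, 6.5 µM compound; incubation: overnight exposure; signal: fluorescence imaging, 20x objective, two fields per well; read-out basis: % inhibition of corrected integrated BODIPY droplet signal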
Starred values were filed as active, the others as inactive; ? = inconclusive; / = no result shown.

SMILES | Redox H2O2 prof | MPTP block | T cruzi inh | Lmaj promast | Hep lipid drop
COCCNC(=O)c1c(N)n(CCC(C)C)c2nc3ccccc3nc12 | 1 | -2 | 15 | 100* | 10
CCOC(C(=O)OCCC[N+](C)(CC)CC)(c1ccccc1)c1ccccc1 | 0 | 0 | 4 | 5 | 8
CCCNC(=O)c1c(N)n(Cc2ccc3c(c2)OCO3)c2nc3ccccc3nc12 | 3 | 0 | 39 | 0 | 4
Cc1cccn2c(=O)c3c(nc12)N1CCc2ccccc2C1C1(C3)C(=O)NC(=O)N(C)C1=O (stereo not given) | 0 | 0 | 14 | 50* | 9
COc1ccc2c(c1)C13CCN4CC5=CCOC6CC(=O)N2C1C6C5CC43 (stereo not given) | / | -2 | / | / | /
O=C1C(=O)c2cccc3cccc1c23 | 0 | 0 | -5 | 23 | 25
O=C(O)c1cccc2nc3ccccc3nc12 | 0 | -1 | 18 | 100* | 15
Cc1cc(N2CCCCC2)ccc1C=C1C(=O)N(C)C(=S)N(C)C1=O | 0 | 0 | 4 | 100* | -2
COc1ccc(OC)c(CC(=O)N(C)C2CCCN(Cc3ccccc3F)C2)c1 (stereo not given) | / | 0 | -4 | / | -3
CC1(C)C2CC=C(CN3CCC(O)CC3)C1C2 (stereo not given) | -1 | 0 | 8 | 64* | 9
N=Cc1c(O)n(-c2ccc(C34CC5CC(CC(C5)C3)C4)cc2)c(=O)[nH]c1=O | 0 | -1 | -9 | -5 | 3
CCN(CC)CCCOC(=O)C(OC)(c1ccccc1)c1ccccc1 | 0 | 0 | 11 | 100* | 18
COC(=O)C1=C(c2ccc(F)cc2F)C[C@@H]2CC[C@H]1N2C | / | 0 | / | / | /
Clc1ccc(COC(Cn2ccnc2)c2ccc(Cl)cc2Cl)cc1 (stereo not given) | 1 | 3 | 47 | 98* | /
Cc1cccc(OCC(O)CN2CC2)c1 (stereo not given) | / | 0 | / | / | /
C/C(=C\c1ccc(N(C)C)cc1)[N+](=O)[O-] | -4 | 1 | -9 | 100* | /
CC(C)C[C@H]1COc2cc(N3CCN(C)CC3)ccc2S(=O)(=O)N1 | / | 0 | / | / | /
CC(C)CCN1CCN(Cc2c(F)cccc2Cl)CC1CCO (stereo not given) | -2 | 1 | 2 | 47 | 0
O=C(O)c1ccc(-[n+]2c(-c3ccccc3)cc(-c3ccccc3)cc2-c2ccccc2)cc1 | / | 1 | 2 | / | /
CCCCN1CCC(O)(c2ccccc2)C(C(=O)c2ccccc2)C1 (stereo not given) | 0 | 1 | 9 | 97* | -17
Nc1c(C(=O)NC2CCCC2)c2nc3ccccc3nc2n1CC1CCCO1 (stereo not given) | 0 | 4 | 13 | 51* | /
CN1CCN(Cc2ccc(Br)s2)CC1 | 1 | -1 | 10 | 70* | 0
BrCC(Br)(Br)Br | / | 0 | / | / | /
CC(=O)N1CN2CN(C1)CN(C(C)=O)C2 | 1 | -2 | -17 | -1 | -2
N/C(=N/[N+](=O)[O-])N1CCN(C(=O)Oc2ccc([N+](=O)[O-])cc2)CC1 | / | -1 | 1 | / | -7
SMILES | Redox H2O2 prof | MPTP block | T cruzi inh | Lmaj promast | Hep lipid drop
CN1C(=O)C(=Cc2ccccc2OCc2ccc(Cl)cc2)C(=O)N(C)C1=O | 0 | 10 | -4 | 37 | 7
CCCCC1(CC)COP(=O)(OCC(Cl)(Cl)Cl)OC1 (stereo not given) | / | 0 | / | / | /
CN(C(=O)Oc1ccc(C(=O)c2ccc(Cl)cc2)cc1)c1ccccc1 | 0 | -1 | -3 | 56* | 22
CCCCn1c(=O)c(C(=O)NCc2ccccc2Cl)c(O)c2ccccc21 | / | 3 | 7 | / | -5
Cc1cc(OCC(=O)O)c2c3c(c(=O)oc2c1)CCCC3 | -1 | -3 | -1 | -5 | 23
COc1ccc(C(=O)Oc2cccc3cccnc23)cc1S(=O)(=O)N1CCOCC1 | -1 | -5 | -47 | 98* | 1
CCC(C)N1C(=O)/C(=C\c2ccc(N3CCCCCC3)cc2)C(=O)NC1=S (stereo not given) | 0 | -19 | -5 | 93* | -49
Cc1ccc2c(C)c3ccc4ccccc4c3c[n+]2c1 | / | -1 | / | / | /
CCCC1COC(Cn2cncn2)(c2ccc(Cl)cc2Cl)O1 (stereo not given) | 0 | 0 | 65* | 92* | /
